Results reported in ChEMBL document CHEMBL4325864, “Discovery of new potent protein arginine methyltransferase 5 (PRMT5) inhibitors by assembly of key pharmacophores from known inhibitors” (Bioorg Med Chem Lett, 2018).
pIC50: −log10 of the molar value.

Legend:
PRMT5/MEP50 complex = PRMT5/MEP50 complex (Homo sapiens, UniProt O14744); test: Inhibition of recombinant human N-terminal FLAG-tagged PRMT5 (2 to end residues) /human N-terminal His-tagged MEP50 (2 to end residues) expressed in HEK293F cells pretreated for 15 mins followed by substrate and [3H]-SAM addition measured after 60 mins by scintillation proximity assay; assay type: cell-based
Sequence of PRMT5/MEP50 complex (O14744 whole entry): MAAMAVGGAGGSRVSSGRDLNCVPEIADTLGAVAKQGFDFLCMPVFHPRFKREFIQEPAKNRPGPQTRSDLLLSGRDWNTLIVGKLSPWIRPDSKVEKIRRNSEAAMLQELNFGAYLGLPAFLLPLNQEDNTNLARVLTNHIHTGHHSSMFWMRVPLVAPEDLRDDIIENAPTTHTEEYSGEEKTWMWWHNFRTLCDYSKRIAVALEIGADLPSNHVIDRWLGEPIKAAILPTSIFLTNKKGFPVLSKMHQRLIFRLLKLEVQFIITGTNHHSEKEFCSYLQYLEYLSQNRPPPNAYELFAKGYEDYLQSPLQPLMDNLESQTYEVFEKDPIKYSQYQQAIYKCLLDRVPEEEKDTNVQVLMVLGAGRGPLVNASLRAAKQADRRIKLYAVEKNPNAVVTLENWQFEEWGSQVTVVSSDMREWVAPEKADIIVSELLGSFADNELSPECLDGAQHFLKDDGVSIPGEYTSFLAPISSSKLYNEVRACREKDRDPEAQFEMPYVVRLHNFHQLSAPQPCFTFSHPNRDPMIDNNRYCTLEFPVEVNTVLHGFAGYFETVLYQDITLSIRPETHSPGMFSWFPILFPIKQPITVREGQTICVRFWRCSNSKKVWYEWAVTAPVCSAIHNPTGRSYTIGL
Sequence of PRMT5/MEP50 complex (Q9BQA1 whole entry, further chain): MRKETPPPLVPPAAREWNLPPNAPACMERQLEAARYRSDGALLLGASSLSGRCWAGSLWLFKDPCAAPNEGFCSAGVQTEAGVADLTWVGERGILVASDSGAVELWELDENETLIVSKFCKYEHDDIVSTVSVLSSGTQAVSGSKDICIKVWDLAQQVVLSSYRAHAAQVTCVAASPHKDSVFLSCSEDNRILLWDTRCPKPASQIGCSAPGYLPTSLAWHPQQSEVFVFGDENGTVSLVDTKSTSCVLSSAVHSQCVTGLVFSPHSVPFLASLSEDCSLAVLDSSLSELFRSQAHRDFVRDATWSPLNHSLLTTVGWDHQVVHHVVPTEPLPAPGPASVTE
How it was run: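 PRMT5 enzymatic inhibition measured by radiometric scintillation proximity assay; IC50 determined.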

[1] = molecular target: T1, Protein arginine N-methyltransferase 5 (Homo sapiens, UniProt O14744); test: Inhibition of full-length N-terminal FLAG-tagged PRMT5 (unknown origin) (1 to 637 residues) expressed in baculovirus infected Sf9 insect cells using histone H4 as peptide after 5 hrs in presence of [H3]AdoMet by scintillation proximity assay
T1 sequence (O14744 whole entry, the tested form may be a part): as the sequence (O14744 whole entry) above

[2] = molecular target: T1, Protein arginine N-methyltransferase 5; test: Inhibition of PRMT5 in human KARPAS422 cells assessed as decrease in symmetric arginine dimethylation of SmD3 after 4 days by Western blot analysis; assay type: cell-based; conditions: in the assay text read “after 72 h” for “after 4 days”
How it was run: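 KARPAS-422 and SU-DHL-4 cells treated across a concentration range; symmetric arginine dimethylation of SmD3 detected by Western blot with symmetric dimethyl arginine (SDMA) antibody.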

[3] = molecular target: T1, Protein arginine N-methyltransferase 5; test: Inhibition of PRMT5 (unknown origin)

SMILES	pIC50 (PRMT5/MEP50 complex)	also measured
O=C(CCN1CCc2ccccc2C1)Nc1cccc(OC(F)(F)F)c1	4.20	
O=C(CCN1CCc2ccccc2C1)Nc1cccc(Cl)c1	4.38	
Nc1ncnc2c1ncn2[C@@H]1O/C(=C\[C@@H](N)CC[C@H](N)C(=O)O)[C@@H](O)[C@H]1O		pIC50 [1]: 7.46
Cc1cc([N+](=O)[O-])ccc1NC(=O)CCN1CCc2ccccc2C1	< 4.00	
Cc1cccc(NC(=O)CCN2CCc3ccccc3C2)c1	< 4.00	
COC(=O)c1ccccc1NC(=O)CCCN1CCc2ccccc2C1	4.06	
O=C(NC[C@H](O)CN1CCc2ccccc2C1)c1cc(NC2COC2)ncn1		inhibition [2]: Dose-dependent effect
O=C(NC[C@H]1C[C@@H]2CC[N@@]1C[C@@H]2CN1CCC(Cc2ccccc2)CC1)c1ccc2c(c1)OCO2		pIC50 [3]: 5.82

Now from value to compound, other results behind:

pIC50 (PRMT5/MEP50 complex)	SMILES	also measured
4.50	COC(=O)c1ccccc1NC(=O)CCN1CCc2ccccc2C1	
< 4.00	CCOC(=O)c1ccc(NC(=O)CCN2CCc3ccccc3C2)cc1	
< 4.00	O=C(CCN1CCc2ccccc2C1)Nc1ccccc1	
4.14	O=C(CCN1CCc2ccccc2C1)NNC(=O)c1ccccc1	
< 4.00	Cc1ccc(NC(=O)CCN2CCc3ccccc3C2)c([N+](=O)[O-])c1	
